Results from ChEMBL document CHEMBL1152449, “6-methyl-2,4-disubstituted pyridazin-3(2H)-ones: a novel class of small-molecule agonists for formyl peptide receptors” (J Med Chem, 2009).

Tests used:
[1] = biological target: T1, N-formyl peptide receptor 3 (Homo sapiens, UniProt P25089); experiment: Agonist activity at FPRL2 expressed in human HL60 cells assessed as induction of intracellular calcium flux by FLIPR3 calcium assay; assay type: functional, cell-based; conditions: hl-60
T1 sequence (P25089 whole entry): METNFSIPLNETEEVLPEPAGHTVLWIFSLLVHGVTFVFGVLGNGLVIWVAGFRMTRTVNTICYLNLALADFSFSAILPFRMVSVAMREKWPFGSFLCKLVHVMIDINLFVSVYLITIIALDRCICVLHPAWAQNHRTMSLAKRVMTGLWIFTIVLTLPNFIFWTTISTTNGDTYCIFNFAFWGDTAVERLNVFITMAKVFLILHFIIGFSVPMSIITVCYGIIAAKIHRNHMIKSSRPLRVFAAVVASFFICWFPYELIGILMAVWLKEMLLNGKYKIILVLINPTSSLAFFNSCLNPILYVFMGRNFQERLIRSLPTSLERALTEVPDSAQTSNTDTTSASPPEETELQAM
Outline: (§1)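 HL-60 cells stably transfected with the receptor, grown in RPMI with 10% heat-inactivated FCS, 10 mM HEPES, antibiotics and G418 (1 mg/mL). They were then washed, resuspended in HBSS+ (2 × 10^5 cells/well) and read on a FlexStation II.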

fMet-Leu-Phe receptor [2] = biological target: T2, fMet-Leu-Phe receptor (Homo sapiens, UniProt P21462); experiment: Agonist activity at FPR1 expressed in human HL60 cells assessed as induction of intracellular calcium flux by FLIPR3 calcium assay; assay type: functional, cell-based, HL-60; outline: as §1
T2 sequence (P21462 whole entry): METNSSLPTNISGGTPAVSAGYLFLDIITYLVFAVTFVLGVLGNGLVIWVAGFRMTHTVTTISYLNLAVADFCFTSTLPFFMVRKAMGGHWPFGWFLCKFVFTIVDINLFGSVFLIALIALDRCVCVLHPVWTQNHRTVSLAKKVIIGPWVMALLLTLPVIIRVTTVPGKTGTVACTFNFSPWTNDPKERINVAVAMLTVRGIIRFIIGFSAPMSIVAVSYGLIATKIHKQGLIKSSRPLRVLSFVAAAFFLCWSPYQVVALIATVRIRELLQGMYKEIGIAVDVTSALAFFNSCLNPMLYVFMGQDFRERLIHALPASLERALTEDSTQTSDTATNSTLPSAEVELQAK

[3] = biological target: T3, N-formyl peptide receptor 2 (Homo sapiens, UniProt P25090); experiment: Agonist activity at FPRL1 expressed in human HL60 cells assessed as induction of intracellular calcium flux by FLIPR3 calcium assay; assay type: functional, cell-based; conditions: hl-60; outline: as §1
T3 sequence (P25090 whole entry): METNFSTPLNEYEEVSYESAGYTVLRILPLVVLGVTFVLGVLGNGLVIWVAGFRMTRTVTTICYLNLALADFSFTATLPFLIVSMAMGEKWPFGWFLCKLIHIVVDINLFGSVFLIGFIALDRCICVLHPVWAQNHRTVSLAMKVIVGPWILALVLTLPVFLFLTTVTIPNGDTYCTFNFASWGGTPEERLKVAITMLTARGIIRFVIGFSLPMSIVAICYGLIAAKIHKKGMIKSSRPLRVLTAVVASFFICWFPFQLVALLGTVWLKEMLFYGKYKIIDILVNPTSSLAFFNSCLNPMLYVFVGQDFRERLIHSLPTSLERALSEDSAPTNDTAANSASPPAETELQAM

fMet-Leu-Phe receptor [4] = biological target: T2, fMet-Leu-Phe receptor; experiment: Agonist activity at FPR1 in human neutrophiles assessed as induction of intracellular calcium flux by FLIPR3 calcium assay; assay type: functional, cell-based
[5] = biological target: T4, fMet-Leu-Phe receptor (Homo sapiens) (UniProt P21462); experiment: Agonist activity at FPR1 expressed in human HL60 cells assessed as induction of intracellular calcium flux by FLIPR3 calcium assay relative to N-formyl-methionyl-leucyl-phenylalanine; assay type: functional, cell-based; conditions: HL-60
T4 sequence (whole entry): T2 sequence (P21462 whole entry)

COc1cccc(Cc2cc(C)nn(CC(=O)c3ccc(Br)cc3)c2=O)c1
EC50 [1]: Not Active
EC50 (fMet-Leu-Phe receptor [2]; hl-60): Not Active
EC50 [3]: Not Active

COc1cccc(Cc2cc(C)nn(CC(=O)Nc3ccc4c(c3)OCO4)c2=O)c1
EC50 [1]: Not Active
EC50 (fMet-Leu-Phe receptor [4]): 3600 nM
EC50 (fMet-Leu-Phe receptor [2]; read-out: EC50): 2300 nM
Activity [5]: 50%
EC50 [3]: Not Active
